Published values collected from several papers.
Each line is one published result; the experiments were not run side by side.

SMILES	method	sample	time	pH	temperature	notes	solubility
O=C(O)Cc1ccccc1Nc1c(Cl)cccc1Cl	–	FaSSIF	–	–	–	–	324 µM
C[C@H]1CN(c2cccc(-c3ccc4ncnc(Nc5ncco5)c4c3)c2)CCO1	–	aqueous buffer	–	pH 7.4	25 °C	–	6 µM
CN1CCN(c2ccc(-c3ccc4nncc(Nc5ccc(OC(F)(F)F)cc5)c4c3)cc2)CC1	–	aqueous buffer	–	pH 7.4	25 °C	–	2.5 µM
CCN(CC)CCCOc1ccc2c(=O)c3c([nH]c2c1)CCCC3	absorbance	aqueous buffer	90 min	pH 7.4	–	–	> 500 µM
O=[N+]([O-])c1ccc(Nc2ncnc3ccc(-c4cccc(N5CCOCC5)c4)cc23)cc1C(F)(F)F	–	aqueous buffer	–	pH 7.4	25 °C	–	< 0.4 µM
Cn1cc(-c2ccc3ccn(CC(=O)Nc4ccccc4Cl)c3c2)c(C(F)(F)F)n1	–	PBS	–	pH 7.4	–	–	< 2.7 µM
CN1CCN(c2cccc(-c3ccc4ncnc(Nc5ccc(Cl)c(C(F)(F)F)c5)c4c3)c2)CC1	–	aqueous buffer	–	pH 7.4	25 °C	–	< 1.4 µM
CCCCN(CCCC)CCCOc1ccc2c(=O)c3c([nH]c2c1)CCCC3	absorbance	aqueous buffer	90 min	pH 7.4	–	–	> 500 µM
CNS(=O)(=O)c1ccc(Nc2ncc(C(F)(F)F)c(N3CCC(C)(O)CC3)n2)c(C)c1	–	FaSSIF	2 h	–	–	–	26 µM
OCc1ccc(-c2nn(Cc3ccccc3)c3ccccc23)o1	–	aqueous buffer	6 h	pH 7.4	–	–	3 µg/mL
CN1CCC(Nc2ncnc3ccc(-c4cccc(N5CCOCC5)c4)cc23)CC1	–	aqueous buffer	–	pH 7.4	25 °C	–	928 µM
COc1cccc(Cn2nc(-c3ccc(CO)o3)c3ccccc32)c1	–	aqueous buffer	6 h	pH 7.4	–	–	1 µg/mL
CC(C)(C(=O)O)[C@@H](NC(=O)Cc1cccc(I)c1)c1ccc2oc(=O)[nH]c2c1	–	aqueous buffer	–	pH 6.8	–	–	> 700 µM
Cc1ncc(-c2cc3cc(-c4c(C)ccc(O)c4C)cnc3[nH]2)cn1	–	aqueous buffer	24 h	pH 7.4	–	–	< 1.56 µM
c1cc(-c2ccc3ncnc(Nc4ncco4)c3c2)cc(N2CC3CCC(C2)O3)c1	–	aqueous buffer	–	pH 7.4	25 °C	–	0.4 µM
Cc1ccc(Oc2ccc(NC(=O)COc3ccccc3N3CCCC3=O)cc2)cc1	–	PBS	–	pH 7.4	–	–	4.2 µM
COc1cc(NC(=O)Cn2cc(Cl)c3ccc(-c4cnn(C)c4)cc32)cc(OC)c1OC	–	PBS	–	pH 7.4	–	–	< 2.7 µM
Cc1cc(-c2ccnc3[nH]cc(F)c23)cc(F)c1[C@@]1(O)[C@H](C)CN(C(=O)CN)C[C@@H]1C	–	aqueous buffer	–	–	–	–	11.9 µg/mL
CNS(=O)(=O)c1ccc(Nc2ncc(C(F)(F)F)c([C@H]3CC[C@](C)(O)CC3)n2)c(C)c1	–	PBS	2 h	pH 7.4	–	–	0.4 µM
CO[C@H]1C[C@@H]2CC[C@@H](C)[C@@](O)(O2)C(=O)C(=O)N2CCCC[C@H]2C(=O)O[C@H]([C@H](C)C[C@@H]2CC[C@@H](O)[C@H](OC)C2)CC(=O)[C@H](C)/C=C(\C)[C@@H](O)[C@@H](OC)C(=O)[C@H](C)C[C@H](C)/C=C/C=C/C=C/1C	–	aqueous buffer	18 h	pH 7.4	–	–	6.03 µM
CCCN(CCC)CCNc1ccc2c(=O)c3c([nH]c2c1)CCCC3	absorbance	aqueous buffer	90 min	pH 7.4	–	–	> 500 µM
OCc1ccc(-c2nn(Cc3ccccc3)c3cnccc23)o1	–	aqueous buffer	6 h	pH 7.4	–	–	> 45 µg/mL
O=c1c2c(F)cc(Cl)cc2[nH]c2cccc(Oc3ccc(OC(F)(F)F)cc3)c12	absorbance	aqueous buffer	90 min	pH 7.4	–	–	32.3 µM

SMILES	method	sample	time	pH	temperature	notes	solubility
CNS(=O)(=O)c1ccc(Nc2ncc(C(F)(F)F)c(N3CCC[C@](C)(O)C3)n2)c(C)c1	–	PBS	2 h	pH 7.4	–	–	37 µM
Cn1cc(Nc2ncnc3ccc(-c4cccc(N5CCOCC5)c4)cc23)cn1	–	aqueous buffer	–	pH 7.4	25 °C	–	1.5 µM
CC1(CNc2nc(-c3cccs3)nc(Cl)c2-c2c(F)cc(N)cc2F)COC1	mass spectrometry	PBS	–	pH 7.4	–	–	46 µM
CCOC(=O)C1=C(CN2CCC[C@@H]2C(=O)Nc2ccc(B(O)O)cc2)NC(c2nccs2)=N[C@H]1c1ccc(F)cc1Br	HPLC	aqueous buffer	–	pH 2	–	–	257 µg/mL
Cc1cc(/C=C/C#N)cc(C)c1Nc1ccnc(Nc2ccc(C#N)cc2)n1	–	water	24 h	–	37 °C	–	0.2 µg/mL
CC(C)N(c1ccc(Cl)c(F)c1)c1ccc(NC(=O)CN(C)c2ccccc2N2CCCC2=O)cn1	–	PBS	–	pH 7.4	–	–	9.6 µM
Cc1ccccc1CN1C(=O)C2=C(CCN(Cc3ccccc3)C2)N2CCN=C12	shake flask	aqueous buffer	–	pH 5	–	–	6020 µg/mL
OCc1ccc(-c2nn(Cc3ccncc3)c3ccccc23)o1	–	aqueous buffer	6 h	pH 7.4	–	–	> 45 µg/mL
Cc1ccc(Oc2ccc(NC(=O)CN(C)c3ccccc3N3CCCC3=O)cc2)cc1	–	PBS	–	pH 7.4	–	–	4.8 µM
OCc1ccc(-c2nn(Cc3cccnc3)c3ccccc23)o1	–	aqueous buffer	6 h	pH 7.4	–	–	> 45 µg/mL
Cc1ccc(N(C)c2ccc(NC(=O)CN(C)c3ccccc3N3CCCC3=O)cn2)cc1	–	PBS	–	pH 7.4	–	–	44 µM
O=C1COc2ccc(-c3cccc(Cl)c3)cc2N1Cc1noc(C2CCC2)n1	–	PBS	8 h	pH 7.4	–	–	100 µM
Cc1ccc(Nc2ncnc3ccc(-c4cccc(N5CCOCC5)c4)cc23)cc1	–	aqueous buffer	–	pH 7.4	25 °C	–	0.9 µM
CCOC(=O)C1=C(CN2CCOCC2)NC(c2nccs2)=NC1c1ccc(F)cc1Br (stereo not drawn)	HPLC	aqueous buffer	–	pH 7.4	–	–	< 1 µg/mL
Cc1ccc(C(C)(C)c2ccc(NC(=O)CN(C)c3ccccc3N3CCCC3=O)cc2)cc1	–	PBS	–	pH 7.4	–	–	2.5 µM
O=C(O)c1cc(-c2ccc(-n3ccnn3)cc2)c2ccc(-c3ccc(C(F)(F)F)cc3)cc2c1	–	aqueous buffer	–	pH 7.4	–	–	9.1 µg/mL
C[C@@H]1CN(c2cccc(-c3ccc4ncnc(Nc5ncco5)c4c3)c2)C[C@H](C)O1	–	aqueous buffer	–	pH 7.4	25 °C	–	11 µM
O=C(Nc1ccc(OC(F)(F)F)cc1)N[C@H]1CC[C@H](Oc2ccc(C(=O)O)cc2)CC1	–	simulated gastric fluid	10 min	pH 1	37 °C	acidic	0.0002 µg/mL
O=C(CCCCCCC(=O)Nc1ccccc1)NO	–	water	–	–	–	–	720 µg/mL
c1ccc(Oc2ccc(Nc3c4c(nc5ccccc35)CCC4)cc2)cc1	–	simulated gastric fluid	30 min	pH 2	–	acidic	25 to 50 µg/mL
CN(C)CCOc1ccc2c(=O)c3c([nH]c2c1)CCCC3	absorbance	aqueous buffer	90 min	pH 7.4	–	–	> 500 µM
COc1cc(Cn2nc(-c3ccc(CO)o3)c3ccccc32)ccn1	–	aqueous buffer	6 h	pH 7.4	–	–	> 33 µg/mL
